Assay outcomes from PubChem BioAssay.
Hits are enriched below; roughly 4.6% of the tested compounds scored in any of these assays.
CHO parental Ca = counter-screen: ATP calcium response change in parental CHO cells; parental CHO-K1, ATP-induced calcium, Fluo-8 fluorescence; inhibition, % at 5.6 µM; 0.63% of 330,000 active; AID 463079;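 active means inhibition above that plate's mean sample inhibition plus 3 SD, cut at about 26% in these data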
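Material: Parental CHO cells | Reagent: ATP | Compound dosing: Single nominal dose of 5.6 µM per compound | Detection: Intracellular calcium via Fluo-8 no-wash fluorescent dye | Read-out: % inhibition of ATP-induced calcium mobilization | Benchmarks: Low control ATP plus DMSO, high control DMSO only | Replicates: Singlicate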
TAAR1 ag = human TAAR1 agonism; CHO RD-HGA16 TAAR1, Fluo-8 calcium fluorescence; vehicle wells 0%, saturating PEA agonist 100%; activation, % at 3 µM; 0.99% of 360,000 active; AID 624467;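 active means activation above the mean activation of all test compounds in the run plus 3 SD, cut at about 38% in these data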
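Test system: RD-HGA16 (CHO) cells co-expressing Gα16 and hTAAR1 / Benchmarks: DMSO vehicle as 0%, PEA at EC100 as 100% / Repeats: no replicates (n 1) / Measure: % activation from peak over basal fluorescence ratio, DMSO-to-PEA scaled / Timing: 17-24 h plating, Fluo-8 75 min 37 °C, 30 min RT / Technique: kinetic Fluo-8 calcium fluorescence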
TAAR1 antagonist = antagonists of human TAAR1; inhibition, % at 3 µM; 1.5% of 360,000 active; Q96RJ0; CHO RD-HGA16 TAAR1, Fluo-8 calcium fluorescence, antagonist;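 active means inhibition above a per-plate cutoff, the mean inhibition of test compounds on that plate plus 3 SD, cut at about 49% in these data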
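Assay system: RD-HGA16 CHO cells with stable hTAAR1 and Gα16 / Reagent: EC80 β-phenethylamine stimulus / Doses: 3 µM, single point / Timing: dye loading 75 min at 37 °C, then 30 min room temperature / Measured by: Fluo-8 intracellular calcium dye fluorescence, real-time kinetic reads / Controls: vehicle wells and EC80 agonist wells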
GPR7 antag = antagonists of human GPR7 (neuropeptides B/W receptor 1) | P48145 | 1.1% of 290,000 active | GPR7-expressing cells, fluorescence antagonist assay | inhibition, % at 4.4 µM; in the data active means inhibition above about 16%, passing the limit was not always enough;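 further: cells stimulated with the agonist NPW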
Target sequence (P48145 whole entry, looked up): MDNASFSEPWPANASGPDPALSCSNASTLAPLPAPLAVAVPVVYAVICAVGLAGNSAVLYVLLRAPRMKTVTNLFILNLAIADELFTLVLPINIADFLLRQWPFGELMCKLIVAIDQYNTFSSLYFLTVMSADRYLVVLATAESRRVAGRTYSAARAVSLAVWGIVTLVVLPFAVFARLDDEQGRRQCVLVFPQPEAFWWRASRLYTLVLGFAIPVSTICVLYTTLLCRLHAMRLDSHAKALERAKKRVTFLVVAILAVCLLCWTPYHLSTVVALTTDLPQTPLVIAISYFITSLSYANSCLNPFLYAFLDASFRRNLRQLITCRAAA
OX1R antag-1 = antagonists of human orexin 1 receptor (OX1R) | OX1R-expressing cells, FRET antagonist read-out | 1.8% of 330,000 active | O43613 | AID 485270 | inhibition, % at 6.6 µM; in the data active means inhibition mostly above about 38%, no sharp cut-off; inactive means mostly below about 40%
OX1R antag-2 = human HCRTR1 antagonism; CHO/OX1R cells, Fluo-8 calcium fluorescence, orexin A; AID 434989; O43613; inhibition, % at 5 µM; 0.43% of 330,000 active;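 active means inhibition above its plate's threshold, mean inhibition of all tested compounds on the plate plus 3 SD, cut at about 37% in these data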
GPR7 antag cf = confirmation of human GPR7 antagonists. inhibition, % at 4.4 µM. shares compounds with GPR7 antag. GPR7-expressing cells, calcium fluorescence antagonist mode. 52% of 2,400 active; in the data active means inhibition above about 24%;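 further: stimulated with the GPR7 agonist NPW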
MCHR1 antagonist = antagonizes human MCHR1, a GPR7 antagonist counter-screen; shares compounds with GPR7 antag; MCHR1-expressing cells, fluorescence antagonist assay; inhibition, % at 4.4 µM; 62% of 2,400 active; in the data active means inhibition above about 22%
Each line names hits and unclear results; the compound was inactive in the other large screens (follow-up assays come after a bar, where shown).

CCC(=O)c1ccc(OCC(O)Cn2c(C)nc3ccccc32)cc1 (configuration not stated)	GPR7 antag 28 | GPR7 antag cf inactive | MCHR1 antagonist 57
C=CCOC(=O)C1=C(C)NC(=O)NC1c1ccc(Cl)cc1 (configuration not stated)	none
COC(=O)C1=C(C)N=C2SC(C#N)=C(N)N2C1c1cc(OC)c(OC)c(OC)c1 (configuration not stated)	GPR7 antag 28 | GPR7 antag cf inactive | MCHR1 antagonist inactive
C(=N/n1c2ccccc2c2ccccc21)/c1ccco1	GPR7 antag 26.3 | GPR7 antag cf inactive | MCHR1 antagonist inactive
c1ccc(Cc2nnc(-c3ccccc3)o2)cc1	GPR7 antag 69 | GPR7 antag cf 71 | MCHR1 antagonist 60
Cc1cc(Br)ccc1Nc1nc(N)nc(N)c1N=O	none (no result: CHO parental Ca, GPR7 antag, OX1R antag-1, OX1R antag-2)
NC(=O)[C@@H]1CCCCNc2c(I)cc([N+](=O)[O-])cc2C(=O)N[C@@H](CCC(=O)O)C(=O)N[C@@H](CO)C(=O)N1	none
O=[N+]([O-])c1c(Nc2ccc(O)cc2)cc(Cl)c2nonc12	CHO parental Ca 61, TAAR1 antagonist 63, GPR7 antag 83, OX1R antag-1 99, OX1R antag-2 76 | GPR7 antag cf 94 | MCHR1 antagonist 102
COc1ccccc1OCC(O)Cn1c(=N)n(Cc2ccccc2)c2ccccc21 (configuration not stated)	GPR7 antag 25.3 | GPR7 antag cf 28.5 | MCHR1 antagonist 35.2
O=C(CNC(=O)c1cccs1)OCC(=O)c1ccc([N+](=O)[O-])cc1	none
Cc1ccc(F)cc1C(=O)N1CCCC(c2cc(C(=O)NCc3ccccc3)no2)C1 (configuration not stated)	none (no result: CHO parental Ca, GPR7 antag, OX1R antag-1, OX1R antag-2)
Cc1cc(C(=O)N2CCC(Cc3ccccc3)CC2)ccc1[N+](=O)[O-]	none (no result: GPR7 antag) | MCHR1 antagonist inactive
COc1cc(/C=C2\SC(=S)N(C(Cc3ccccc3)C(=O)O)C2=O)ccc1O (configuration not stated)	GPR7 antag 22.0 | GPR7 antag cf inactive | MCHR1 antagonist inactive
Cc1cc(C)cc(NC(=O)c2nnn(Cc3cc(C)ccc3C)c2N)c1	CHO parental Ca 68, GPR7 antag 51, OX1R antag-2 80 (no result: TAAR1 ag, TAAR1 antagonist) | GPR7 antag cf 87 | MCHR1 antagonist 91
CCCN(CCC)c1nc(Cl)nc(NCc2ccco2)n1	GPR7 antag 21 | GPR7 antag cf inactive | MCHR1 antagonist inactive
O=C1C(Cl)=C(NCCCN2CCOCC2)C(=O)c2ccccc21	none (no result: CHO parental Ca, GPR7 antag, OX1R antag-1, OX1R antag-2)
Cc1ccc(C(=O)N2CCN(c3ccc(NC(=O)c4ccc5c(c4)OCCO5)cc3)CC2)cc1	GPR7 antag 32 | GPR7 antag cf 33 | MCHR1 antagonist 65
CCC(=O)c1ccc(OCC(=O)NCCC2=CCCCC2)c(OC)c1	GPR7 antag 24.0 | GPR7 antag cf inactive | MCHR1 antagonist inactive
CC(C)NC(=O)COC(=O)c1ccc(Oc2ccccc2)cc1	GPR7 antag 28 | GPR7 antag cf inactive | MCHR1 antagonist 35
COc1cccc(N=C2NC(=O)/C(=C/c3cc([N+](=O)[O-])ccc3O)S2)c1	none
CCC(=O)N1CCN(c2ccccc2NC(=O)COc2cc(C)ccc2C(C)C)CC1	GPR7 antag 34 | GPR7 antag cf 27 | MCHR1 antagonist 51
CC1(C)c2[nH]c3ccccc3c2C[C@@H]2C(=O)N(Cc3ccccc3Cl)C(=O)N21	TAAR1 antagonist 49.1 (no result: GPR7 antag)
CN(C)CCCN(C(=O)c1ccc(S(=O)(=O)N(C)C2CCCCC2)cc1)c1nc2ccc(Br)cc2s1	GPR7 antag 22 | GPR7 antag cf 50 | MCHR1 antagonist 55
COC(=O)c1ccc(OCC(=O)NCCC2=CCCCC2)c(OC)c1	none (no result: GPR7 antag)
CC(=O)c1cccc(NC(=O)c2ccc3ccccc3c2)c1	none
N#CC1=C(N)Oc2cc3ccccc3cc2C1c1cccnc1 (configuration not stated)	none
O=C(c1ccc(Cl)c(S(=O)(=O)N2CCCCCC2)c1)N1CCCCC1	none (no result: GPR7 antag) | MCHR1 antagonist inactive
Cc1ccc(CNC(=O)CO/N=C/c2ccc3c(c2)OCO3)cc1	none
CCCCC(=O)NS(=O)(=O)c1ccc(N=NN2CCCCC2)cc1	none
Cc1cc(F)ccc1S(=O)(=O)N1CCCOC1CNC(=O)C(=O)NCCc1ccco1 (configuration not stated)	none (no result: CHO parental Ca, GPR7 antag, OX1R antag-1, OX1R antag-2)
Cc1ccccc1Cn1c(=O)c2c(nc3n2CCN3Cc2ccco2)n(C)c1=O	none (no result: CHO parental Ca, GPR7 antag, OX1R antag-1, OX1R antag-2)
CCCCCC[N+](C)(C)CCSSCC[N+](C)(C)CCCCCC	none
COc1ccc(CCNC(=O)c2ccc3c(c2)OCCO3)cc1	GPR7 antag 27.5 | GPR7 antag cf inactive | MCHR1 antagonist inactive
CC(C)N(C)c1ncnc2c1ncn2[C@H]1CN(C2CCCC2)C[C@@H](CO)O1	none (no result: CHO parental Ca, GPR7 antag, OX1R antag-1, OX1R antag-2)
